Experimental data published in ChEMBL document CHEMBL3739331, “Synthesis and Bioactivities of Kanamycin B-Derived Cationic Amphiphiles” (J Med Chem, 2015).
In brackets after ≈: the same amount, converted by molar mass. Activity calls are given as the source filed them. The rule behind the calls is not given here.

Tests used:
[1] = Activity of AAC(3)-4 (unknown origin) assessed as compound acetylation activity by Ellman's method
Escherichia coli = test: Antibacterial activity against Escherichia coli MC1061 by microdilution method; assay type: functional
Outline: (§1)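 Broth microdilution MIC, in μg/mL, against a panel of Gram-positive and Gram-negative strains. Run at least in duplicate.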

Candida albicans [2] = test: Antifungal activity against azole-resistant Candida albicans ATCC 10231 after 48 hrs in presence of posaconazole by checkerboard microdilution assay; assay type: functional; details: ATCC 10231, 48 h
Outline: (§2)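 Checkerboard combinations of the aminoglycoside amphiphile with posaconazole against yeast strains, run in duplicate. Each agent's MIC is taken alone and in combination. The fractional inhibitory concentration index (FICI) is calculated to classify the interaction.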

Candida albicans [3] = test: Antifungal activity against azole-resistant Candida albicans ATCC 64124 assessed as cell death after 24 hrs by time-kill assay; assay type: functional, organism-based
Outline: (§3)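 Time-kill assay on C. albicans ATCC 64124 cultures exposed to test compound at 1/2 MIC, MIC and higher concentrations. Amphotericin B at 1 μg/mL and a no-drug culture serve as controls. CFU are counted at intervals over 24 h.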

Candida albicans [4] = test: Antifungal activity against azole-susceptible Candida albicans ATCC MYA-2876 after 48 hrs by microbroth dilution method; assay type: functional; details: ATCC MYA-2876, 48 h
Outline: (§4)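 Yeast MIC by broth microdilution, run in duplicate. The aminoglycoside compounds are read as MIC-0 (complete inhibition). Azoles are read as MIC-2 (50% inhibition).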

[5] = Cytotoxicity against human BEAS2B cells after 24 hrs by resazurin assay; assay type: cell-based, BEAS-2B; details: Homo sapiens, BEAS-2B
Enterobacter cloacae = test: Antibacterial activity against Enterobacter cloacae ATCC 13047 by microdilution method; assay type: functional
Outline: (§5)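 Broth microdilution MIC against the named bacterial strain, reported in μg/mL; each determination run at least in duplicate.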

Enterococcus = test: Antibacterial activity against vancomycin-resistant Enterococcus by microdilution method; assay type: functional; outline: as §1
Candida albicans [6] = test: Antifungal activity against azole-resistant Candida albicans ATCC 90819 after 48 hrs in presence of posaconazole by checkerboard microdilution assay; assay type: functional; details: ATCC 90819, 48 h; outline: as §2
Pseudomonas aeruginosa = test: Antibacterial activity against Pseudomonas aeruginosa ATCC 27853 by microdilution method; assay type: functional; outline: as §5
Staphylococcus aureus [7] = test: Antibacterial activity against methicillin-resistant Staphylococcus aureus by microdilution method; assay type: functional; outline: as §1
Salmonella enterica = test: Antibacterial activity against Salmonella enterica ATCC 14028 by microdilution method; assay type: functional; outline: as §5
Candida albicans [8] = test: Antifungal activity against azole-susceptible Candida albicans ATCC MYA-2876 after 48 hrs in presence of posaconazole by checkerboard microdilution assay; assay type: functional; details: ATCC MYA-2876, 48 h; outline: as §2
Candida albicans [9] = test: Antifungal activity against azole-resistant Candida albicans MYA-1003 after 48 hrs in presence of posaconazole by checkerboard microdilution assay; assay type: functional; details: MYA-1003, 48 h; outline: as §2
Candida albicans [10] = test: Antifungal activity against azole-resistant Candida albicans MYA-1003 after 48 hrs by microbroth dilution method; assay type: functional; details: MYA-1003, 48 h; outline: as §4
Candida albicans [11] = test: Antifungal activity against azole-susceptible Candida albicans ATCC MYA-2310 after 48 hrs in presence of posaconazole by checkerboard microdilution assay; assay type: functional; details: ATCC MYA-2310, 48 h; outline: as §2
Staphylococcus aureus [12] = test: Antibacterial activity against Staphylococcus aureus NRS22 (USA 600) by microdilution method; assay type: functional; outline: as §5
A549 = test: Cytotoxicity against human A549 cells after 24 hrs by resazurin assay; assay type: cell-based; details: Homo sapiens, A549, 24 h
Candida albicans [13] = test: Antifungal activity against azole-resistant Candida albicans ATCC 64124 after 48 hrs in presence of posaconazole by checkerboard microdilution assay; assay type: functional; details: ATCC 64124, 48 h; outline: as §2
Klebsiella pneumoniae = test: Antibacterial activity against Klebsiella pneumoniae ATCC 27736 by microdilution method; assay type: functional; outline: as §5
Candida albicans [14] = test: Antifungal activity against azole-resistant Candida albicans ATCC 64124 after 48 hrs by microbroth dilution method; assay type: functional; details: ATCC 64124, 48 h; outline: as §4
Candida albicans [15] = test: Antifungal activity against azole-resistant Candida albicans ATCC 64124 at sub-MIC measured over 24 hrs by time-kill assay; assay type: functional, organism-based; outline: as §3
Candida albicans [16] = test: Antifungal activity against azole-resistant Candida albicans ATCC 64124 assessed as cell membrane permeabilization at twice the MIC after 1 hr by propidium iodide-staining based fluorescence microscopic analysis (reference value: <2%); assay type: functional
Serratia marcescens = test: Activity of Serratia marcescens AAC(6')-2d assessed as compound acetylation activity by Ellman's method
Bacillus subtilis = test: Antibacterial activity against Bacillus subtilis 168 by microdilution method; assay type: functional; details: subsp. subtilis str. 168; outline: as §5
Candida albicans [17] = test: Antifungal activity against azole-resistant Candida albicans MYA-1237 after 48 hrs in presence of posaconazole by checkerboard microdilution assay; assay type: functional; details: MYA-1237, 48 h; outline: as §2
[18] = system: Staphylococcus epidermidis; test: Antibacterial activity against Staphylococcus epidermidis ATCC 12228 by microdilution method; assay type: functional; outline: as §5
Acinetobacter baumannii = test: Antibacterial activity against Acinetobacter baumannii ATCC 19606 by microdilution method; assay type: functional; outline: as §5
Candida albicans [19] = test: Antifungal activity against azole-resistant Candida albicans ATCC 64124 assessed as cell membrane permeabilization at 1 times MIC after 1 hr by propidium iodide-staining based fluorescence microscopic analysis (reference value: <2%); assay type: functional
[20] = system: Mycobacterium tuberculosis; test: Activity of Mycobacterium tuberculosis AAC(2')-1c assessed as compound acetylation activity by Ellman's method
Candida albicans [21] = test: Antifungal activity against azole-resistant Candida albicans ATCC 64124 at MIC measured after 6 hrs by time-kill assay; assay type: functional; outline: as §3
Candida albicans [22] = test: Antifungal activity against azole-susceptible Candida albicans ATCC MYA-2310 after 48 hrs by microbroth dilution method; assay type: functional; details: ATCC MYA-2310, 48 h; outline: as §4
Candida albicans [23] = test: Antifungal activity against azole-resistant Candida albicans MYA-1237 after 48 hrs by microbroth dilution method; assay type: functional; details: MYA-1237, 48 h; outline: as §4
[24] = system: Mycobacterium tuberculosis; test: Activity of Mycobacterium tuberculosis Eis assessed as compound acetylation activity by Ellman's method
Candida albicans [25] = test: Antifungal activity against azole-resistant Candida albicans ATCC 90819 after 48 hrs by microbroth dilution method; assay type: functional; details: ATCC 90819, 48 h; outline: as §4
[26] = Activity of AAC(6')-1e/APH(2'')-1a (unknown origin) assessed as compound acetylation activity by Ellman's method
Candida albicans [27] = test: Antifungal activity against azole-resistant Candida albicans ATCC 10231 after 48 hrs by microbroth dilution method; assay type: functional; details: ATCC 10231, 48 h; outline: as §4
[28] = system: Bacillus subtilis subsp. subtilis str. 168; test: Activity of Bacillus subtilis 168 APH(2'')-1a assessed as compound phosphorylation activity by Ellman's method
Staphylococcus aureus [29] = test: Antibacterial activity against Staphylococcus aureus NRS385 (USA 300) by microdilution method; assay type: functional; outline: as §1
[30] = Hemolytic activity against mouse RBC at 125 ug/ml after 60 mins; assay type: ADME, cell-based, Erythrocyte; details: red blood cells, read-out: Activity
Aspergillus nidulans = test: Antifungal activity against Aspergillus nidulans ATCC 38163 after 48 hrs by microbroth dilution method; assay type: functional; details: ATCC 38163, 48 h
Outline: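 Filamentous fungus MIC by broth microdilution, run in duplicate. All compounds are read as MIC-0 (complete inhibition).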

CCCCCCCCCCCCSC[C@@H]1O[C@@H](O[C@@H]2[C@@H](O)[C@H](O[C@@H]3O[C@@H](CN)[C@H](O)[C@@H](O)[C@@H]3N)[C@@H](N)C[C@H]2N)[C@@H](O)[C@H](N)[C@H]1O (stereo in doubt)
Activity [1]: inactive | MIC (Escherichia coli): > 128 µg/mL | MIC (Candida albicans [2]): 8 µg/mL | Activity (Candida albicans [3]): Active | MIC (Candida albicans [4]): 31.2 µg/mL (≈ 46.7 µM) | IC50 [5]: > 125 µg/mL | MIC (Enterobacter cloacae): > 128 µg/mL | MIC (Enterococcus): 16 µg/mL (≈ 24 µM) | MIC (Candida albicans [6]): 4 µg/mL | MIC (Pseudomonas aeruginosa): 32 µg/mL (≈ 47.9 µM) | MIC (Staphylococcus aureus [7]): 32 µg/mL (≈ 47.9 µM) | MIC (Salmonella enterica): > 128 µg/mL | MIC (Candida albicans [8]): 2 µg/mL | MIC (Candida albicans [9]): 2 µg/mL | MIC (Candida albicans [10]): 31.2 µg/mL (≈ 46.7 µM) | MIC (Candida albicans [11]): 1 µg/mL | MIC (Staphylococcus aureus [12]): 16 µg/mL (≈ 24 µM) | IC50 (A549): > 62.5 µg/mL | MIC (Candida albicans [13]): 2 µg/mL | MIC (Klebsiella pneumoniae): > 128 µg/mL | MIC (Candida albicans [14]): 31.2 µg/mL (≈ 46.7 µM) | Activity (Candida albicans [15]): Active | Activity (Candida albicans [16]): 44% | Activity (Serratia marcescens): inactive | MIC (Bacillus subtilis): > 128 µg/mL | MIC (Candida albicans [17]): 2 µg/mL | MIC [18]: > 128 µg/mL | MIC (Acinetobacter baumannii): > 128 µg/mL | Activity (Candida albicans [19]): 90% | Activity [20]: inactive | LCK (Candida albicans [21]): >=2 | MIC (Candida albicans [22]): 7.8 µg/mL (≈ 11.7 µM) | MIC (Candida albicans [23]): 31.2 µg/mL (≈ 46.7 µM) | Activity [24]: inactive | MIC (Candida albicans [25]): 31.2 µg/mL (≈ 46.7 µM) | Activity [26]: inactive | MIC (Candida albicans [27]): 31.2 µg/mL (≈ 46.7 µM) | Activity [28]: inactive | MIC (Staphylococcus aureus [29]): 16 µg/mL (≈ 24 µM) | hemolysis at 1 h, 125 ug/ml [30]: 40% | MIC (Aspergillus nidulans): ≤ 1.95 µg/mL
